Measured values published in ChEMBL document CHEMBL5532688, “Carltonine-derived compounds for targeted butyrylcholinesterase inhibition” (RSC Med Chem, 2024).
Calls of active or inactive are those of the source. No cut-off for these calls is given here.

target: T1, Cholinesterase (Homo sapiens, UniProt P06276); assay: Reversible binding affinity to human BChE using butyrylthiocholine iodide as substrate assessed as reduction in Km at 0.445 to 1.400 micromol/L preincubated for 5 min followed by substrate addition and measured after 1 mins by Lineweaver-Burk plot analysis; conditions: dose 0.445-1.4 µmol/L, time 6.0 min
Procedure, shortened: (§1)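 Recombinant human BChE at final activity 0.002 U/μL in phosphate buffer. […] Km, Vmax, Ki and Ki' came from nonlinear regression of velocity curves. Lineweaver–Burk plots were drawn by linear regression.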

T1 sequence (P06276 whole entry): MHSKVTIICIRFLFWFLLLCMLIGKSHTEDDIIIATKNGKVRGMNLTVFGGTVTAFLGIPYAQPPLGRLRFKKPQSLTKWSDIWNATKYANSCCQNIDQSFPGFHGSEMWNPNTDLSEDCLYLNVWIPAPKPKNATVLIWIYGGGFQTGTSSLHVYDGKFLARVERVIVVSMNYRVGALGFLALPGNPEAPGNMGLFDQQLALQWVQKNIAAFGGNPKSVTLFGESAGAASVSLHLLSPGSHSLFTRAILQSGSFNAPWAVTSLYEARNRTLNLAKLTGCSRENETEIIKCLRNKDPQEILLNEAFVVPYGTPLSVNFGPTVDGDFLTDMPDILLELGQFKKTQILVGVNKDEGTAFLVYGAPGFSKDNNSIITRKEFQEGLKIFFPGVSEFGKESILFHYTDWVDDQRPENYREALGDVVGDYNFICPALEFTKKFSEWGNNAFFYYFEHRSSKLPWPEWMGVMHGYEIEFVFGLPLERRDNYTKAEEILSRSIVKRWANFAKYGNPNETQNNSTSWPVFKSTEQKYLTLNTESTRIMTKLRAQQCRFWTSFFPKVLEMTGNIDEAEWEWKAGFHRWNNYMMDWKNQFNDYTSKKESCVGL

Row | SMILES | Activity
1 | CCCN(CCc1ccc(O)cc1)Cc1ccc(OCc2ccccc2)cc1 | Active

target: T1, Cholinesterase; assay: Reversible binding affinity to human BChE using butyrylthiocholine iodide as substrate assessed as reduction in Vmax at 0.445 to 1.400 micromol/L preincubated for 5 min followed by substrate addition and measured after 1 mins by Lineweaver-Burk plot analysis; conditions: dose 0.445-1.4 µmol/L, time 6.0 min; procedure, shortened: as §1

Row | SMILES | Activity
2 | CCCN(CCc1ccc(O)cc1)Cc1ccc(OCc2ccccc2)cc1 | Active

target: T1, Cholinesterase; assay: Inhibition of human BChE using butyrylthiocholine iodide as substrate incubated for 1 mins by spectrophotometric Ellman's method; conditions: not given

Row | SMILES | IC50 [µM]
3 | C=CCOc1ccc(CCN(CC=C)Cc2ccc(OCc3ccccc3)c(OC)c2)cc1 | > 10

target: T2, Acetylcholinesterase (Homo sapiens, UniProt P22303); assay: Inhibition of human AChE using acetylthiocholine iodide as substrate at 10 uM incubated for 1 mins by spectrophotometric Ellman's method; conditions: not given
Procedure, shortened: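 Recombinant human AChE, modified Ellman assay; compound in DMSO (single 10 μM screen) preincubated 5 min with enzyme and 5 mM DTNB in pH 7.4 phosphate buffer. […] Triplicate.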

T2 sequence (P22303 whole entry): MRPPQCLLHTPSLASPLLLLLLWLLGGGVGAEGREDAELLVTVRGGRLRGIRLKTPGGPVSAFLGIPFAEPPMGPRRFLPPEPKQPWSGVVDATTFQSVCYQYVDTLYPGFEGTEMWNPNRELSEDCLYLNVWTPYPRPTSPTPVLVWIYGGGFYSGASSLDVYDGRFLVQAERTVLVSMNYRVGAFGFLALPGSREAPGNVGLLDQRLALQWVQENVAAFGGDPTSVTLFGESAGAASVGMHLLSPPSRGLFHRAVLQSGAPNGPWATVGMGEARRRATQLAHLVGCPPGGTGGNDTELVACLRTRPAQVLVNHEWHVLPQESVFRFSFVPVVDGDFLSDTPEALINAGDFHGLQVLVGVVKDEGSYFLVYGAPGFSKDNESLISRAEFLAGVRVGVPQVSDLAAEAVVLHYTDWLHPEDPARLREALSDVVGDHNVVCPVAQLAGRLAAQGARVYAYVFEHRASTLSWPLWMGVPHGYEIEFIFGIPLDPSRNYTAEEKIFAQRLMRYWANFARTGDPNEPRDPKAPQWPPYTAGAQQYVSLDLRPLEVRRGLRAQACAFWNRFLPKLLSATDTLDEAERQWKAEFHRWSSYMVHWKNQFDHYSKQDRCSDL

Row | SMILES | inhibition
4 | c1ccc(COc2ccc(CNCCc3ccccn3)cc2)cc1 | inactive
5 | C=CCN(CCc1ccccc1)Cc1cccc(OCc2ccccc2)c1 | inactive
6 | C=CCN(CCCc1ccccc1)Cc1cccc(OCc2ccccc2)c1 | inactive
7 | CCN(Cc1ccc(OCc2ccccc2)cc1)C(C)CCc1ccccc1 (stereo not given) | inactive
8 | c1ccc(CCNCc2cccc(OCc3ccccc3)c2)cc1 | inactive
9 | CCN(Cc1ccccc1)Cc1ccc(OCc2ccccc2)cc1 | inactive
10 | COc1cccc(CCNCc2ccc(OCc3ccccc3)cc2)c1 | inactive
11 | CCN(CCCc1ccccc1)Cc1cccc(OCc2ccccc2)c1 | inactive
12 | CCCN(CCCc1ccccc1)Cc1ccc(OCc2ccccc2)cc1 | inactive
13 | C=CCN(Cc1ccccc1)Cc1cccc(OCc2ccccc2)c1 | inactive
14 | CCCN(CCc1ccccc1)Cc1cccc(OCc2ccccc2)c1 | inactive
15 | c1ccc(CCCNCc2cccc(OCc3ccccc3)c2)cc1 | inactive
16 | CC(CNCc1cccc(OCc2ccccc2)c1)c1ccccc1 (stereo not given) | inactive
17 | CCCN(Cc1ccccc1)Cc1ccc(OCc2ccccc2)cc1 | inactive
18 | CCCN(CCc1ccc(O)cc1)Cc1ccc(OCc2ccccc2)cc1 | inactive
19 | COc1ccccc1CCNCc1ccc(OCc2ccccc2)cc1 | inactive
20 | c1ccc(CCCNCc2ccc(OCc3ccccc3)cc2)cc1 | inactive
21 | Oc1ccc(CCNCc2ccc(OCc3ccccc3)cc2)cc1 | inactive
22 | C=CCOc1ccc(CCN(CC=C)Cc2cccc(OCc3ccccc3)c2)cc1 | inactive
23 | COc1ccc(CCNCc2ccc(OCc3ccccc3)cc2)cc1 | inactive
24 | c1ccc(COc2ccc(CNCc3ccccn3)cc2)cc1 | inactive

Row | SMILES | inhibition
25 | CCN(Cc1ccccc1)Cc1cccc(OCc2ccccc2)c1 | inactive
26 | CCCOc1ccc(CCN(CCC)Cc2ccc(OCc3ccccc3)cc2)cc1 | inactive
27 | CCN(CCc1ccccc1)Cc1cccc(OCc2ccccc2)c1 | inactive
28 | COc1cccc(CCNCc2cccc(OCc3ccccc3)c2)c1 | inactive
29 | COc1ccccc1CCNCc1cccc(OCc2ccccc2)c1 | inactive
30 | COc1ccc(CCNCc2cccc(OCc3ccccc3)c2)cc1 | inactive
31 | CCCN(CCCc1ccccc1)Cc1cccc(OCc2ccccc2)c1 | inactive
32 | c1ccc(CCCCNCc2ccc(OCc3ccccc3)cc2)cc1 | inactive
33 | Clc1cccc(NCc2cccc(OCc3ccccc3)c2)c1 | inactive
34 | Oc1ccc(CCNCc2cccc(OCc3ccccc3)c2)cc1 | inactive
35 | c1ccc(CNCc2ccc(OCc3ccccc3)cc2)cc1 | inactive
36 | CC(CNCc1ccc(OCc2ccccc2)cc1)c1ccccc1 (stereo not given) | inactive
37 | C=CCOc1ccc(CCNCc2cccc(OCc3ccccc3)c2)cc1 | inactive
38 | COc1ccc(CNCc2cccc(OCc3ccccc3)c2)cc1OC | inactive
39 | C=CCN(CCc1ccc(O)cc1)Cc1cccc(OCc2ccccc2)c1 | inactive
40 | c1ccc(CNCc2cccc(OCc3ccccc3)c2)cc1 | inactive
41 | Clc1ccc(CCNCc2ccc(OCc3ccccc3)cc2)cc1 | inactive
42 | CC(CCc1ccccc1)NCc1ccc(OCc2ccccc2)cc1 (stereo not given) | inactive
43 | c1ccc(CCNCc2ccc(OCc3ccccc3)cc2)cc1 | inactive
44 | CCCN(Cc1ccc(OCc2ccccc2)cc1)C(C)CCc1ccccc1 (stereo not given) | inactive

target: T2, Acetylcholinesterase; assay: Inhibition of human AChE using acetylthiocholine iodide as substrate incubated for 1 mins by spectrophotometric Ellman's method; conditions: not given
Procedure, shortened: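 Modified Ellman assay on recombinant human AChE (acetylthiocholine) or human BChE (butyrylthiocholine). Enzyme, 5 mM DTNB and DMSO compound dilutions at several concentrations preincubated 5 min in pH 7.4 phosphate buffer. Reaction started with 10 mM substrate, ΔA read at 412 nm for 1 min. IC50 is the mean ± SEM of three independent runs, each in triplicate.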

Row | SMILES | IC50 [µM]
45 | CN(CCc1ccc(O)cc1)Cc1cc2c(cc1-c1cccc3c1N(C)CC3)OCO2 | > 100
